Test results as given in article PMC3525873 (British Journal of Pharmacology, 2012).

What was measured:
Format in all cases: cell-based
[1] = test system: NFAT; assay: GFP-NFAT translocation in RBL-2H3 cells; settings: 10 μM, thapsigargin 1 μM then 2 mM Ca2+ re-addition
How it was run: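 RBL-2H3 cells electroporated with GFP-NFAT (20 μg DNA, 300 V, 275 μF) 12–18 h beforehand, on coverslips. In nominally Ca2+-free buffer, stores depleted with 1 μM thapsigargin for 5 min, then 2 mM CaCl2 added. Test compound at 10 μM in all buffers. Basal taken before depletion. Cells fixed in paraformaldehyde with DAPI-stained nuclei. Nuclear/cytosolic GFP intensity ratio measured; ≥18 cells per condition.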

[2] = test system: RBL-2H3 cells; assay: Degranulation assay; settings: ionomycin 0.4 μM
How it was run: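 RBL-2H3 cells grown to confluency, washed in RBL-2H3 buffer with 2 mM CaCl2, all incubations at 37°C. Test compound (3 or 10 μM) for 15 min, then ionomycin 0.4 μM final for 30 min. Stopped with 0.4 M glycine (pH 10.7), A405 read. Untreated and 2% triton-lysed cells served as basal/maximal references. n = 3 passages.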

[3] = target: T1, TRPC3 (Homo sapiens, UniProt Q13507); assay: Patch-clamp of TRPC3 currents in HEK293 cells transiently expressing TRPC3; settings: 3 μM pre-incubation, carbachol
T1 sequence (Q13507 74-921 limits assumed): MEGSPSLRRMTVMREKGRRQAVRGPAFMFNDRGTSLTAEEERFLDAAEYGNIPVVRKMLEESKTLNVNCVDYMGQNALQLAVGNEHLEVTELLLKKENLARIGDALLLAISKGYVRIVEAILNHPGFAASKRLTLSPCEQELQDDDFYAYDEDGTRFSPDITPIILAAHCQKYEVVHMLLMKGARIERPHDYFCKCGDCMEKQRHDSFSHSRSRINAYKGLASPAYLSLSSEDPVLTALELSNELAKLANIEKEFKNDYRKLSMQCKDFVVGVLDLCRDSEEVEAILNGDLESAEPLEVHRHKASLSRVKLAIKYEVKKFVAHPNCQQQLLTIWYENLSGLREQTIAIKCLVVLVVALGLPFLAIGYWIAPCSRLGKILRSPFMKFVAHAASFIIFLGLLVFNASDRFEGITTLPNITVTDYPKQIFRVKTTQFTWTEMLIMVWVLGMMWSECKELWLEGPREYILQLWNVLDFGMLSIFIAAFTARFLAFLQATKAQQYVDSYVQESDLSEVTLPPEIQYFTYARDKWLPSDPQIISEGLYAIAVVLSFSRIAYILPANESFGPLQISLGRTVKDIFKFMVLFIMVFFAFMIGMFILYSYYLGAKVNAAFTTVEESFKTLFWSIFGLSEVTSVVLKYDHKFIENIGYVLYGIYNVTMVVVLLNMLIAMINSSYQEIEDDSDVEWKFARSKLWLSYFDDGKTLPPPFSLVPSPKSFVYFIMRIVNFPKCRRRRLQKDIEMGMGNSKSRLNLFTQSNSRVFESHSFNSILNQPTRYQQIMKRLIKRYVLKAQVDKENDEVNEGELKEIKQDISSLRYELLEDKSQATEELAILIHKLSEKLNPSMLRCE

[4] = target: CRAC currents in native RBL-2H3 cells (Rattus norvegicus, UniProt Q5M848); assay: Patch-clamp of CRAC currents in native RBL-2H3 cells; settings: for Effect on CRAC Ca2+ entry-mediating conductance: 3 μM pre-incubation
Sequence of CRAC currents in native RBL-2H3 cells (Q5M848 whole entry): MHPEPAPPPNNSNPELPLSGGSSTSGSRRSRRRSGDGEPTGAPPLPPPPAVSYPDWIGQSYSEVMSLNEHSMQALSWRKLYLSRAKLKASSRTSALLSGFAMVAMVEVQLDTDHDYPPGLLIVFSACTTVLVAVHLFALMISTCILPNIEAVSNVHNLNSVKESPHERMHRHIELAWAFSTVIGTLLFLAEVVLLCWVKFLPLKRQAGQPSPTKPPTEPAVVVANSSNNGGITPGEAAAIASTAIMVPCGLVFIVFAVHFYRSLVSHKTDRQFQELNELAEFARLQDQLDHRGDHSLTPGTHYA
How it was run: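 Whole-cell recording of native RBL-2H3 cells at room temperature. Stores depleted passively by 20 mM EGTA in the Cs-methanesulphonate pipette solution (pH 7.2). Bath contained 20 mM CaCl2 (pH 7.4). Ramps from −90 to +90 mV over 1 s, holding +30 mV. Test compound at 3 μM, pre-incubated or applied acutely. Net current (minus basal) read at −85 mV 300 s after break-in; n ≥ 6 cells.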

[5] = target: STIM1/Orai1-mediated SOCE (Rattus norvegicus, UniProt Q5M848); assay: Fura-2 Ca2+ re-addition, thapsigargin-depleted native RBL-2H3 cells
Sequence of STIM1/Orai1-mediated SOCE (Q5M848 whole entry, the tested form may be a part): as the sequence (Q5M848 whole entry) above
How it was run: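 Native RBL-2H3 cells were loaded with 2 μM Fura-2-AM for 45 min and perfused in Ca2+-free extracellular solution at room temperature. Stores depleted with 1 μM thapsigargin for 5 min. Test compound present ≥5 min before and throughout. Ca2+ entry evoked by 2 mM Ca2+ re-addition; 340/380 nm ratio read (510 nm emission). Inhibition expressed as % of control peak entry. IC50 by 4-parameter logistic fit; 3–5 experiments, 29–80 cells.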

[6] = target: STIM1/Orai1 (Homo sapiens, UniProt Q96D31)
Sequence of STIM1/Orai1 (Q96D31 whole entry, species assumed): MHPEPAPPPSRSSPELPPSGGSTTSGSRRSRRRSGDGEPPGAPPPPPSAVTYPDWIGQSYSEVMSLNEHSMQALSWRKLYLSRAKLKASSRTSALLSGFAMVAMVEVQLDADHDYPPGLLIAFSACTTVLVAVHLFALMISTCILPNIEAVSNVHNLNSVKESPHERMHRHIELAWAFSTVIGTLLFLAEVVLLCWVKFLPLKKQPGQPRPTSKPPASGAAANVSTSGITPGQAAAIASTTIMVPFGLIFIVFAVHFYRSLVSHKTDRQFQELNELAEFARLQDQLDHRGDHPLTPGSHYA
Sequence of STIM1/Orai1 (Q13586 23-685 partner, species assumed): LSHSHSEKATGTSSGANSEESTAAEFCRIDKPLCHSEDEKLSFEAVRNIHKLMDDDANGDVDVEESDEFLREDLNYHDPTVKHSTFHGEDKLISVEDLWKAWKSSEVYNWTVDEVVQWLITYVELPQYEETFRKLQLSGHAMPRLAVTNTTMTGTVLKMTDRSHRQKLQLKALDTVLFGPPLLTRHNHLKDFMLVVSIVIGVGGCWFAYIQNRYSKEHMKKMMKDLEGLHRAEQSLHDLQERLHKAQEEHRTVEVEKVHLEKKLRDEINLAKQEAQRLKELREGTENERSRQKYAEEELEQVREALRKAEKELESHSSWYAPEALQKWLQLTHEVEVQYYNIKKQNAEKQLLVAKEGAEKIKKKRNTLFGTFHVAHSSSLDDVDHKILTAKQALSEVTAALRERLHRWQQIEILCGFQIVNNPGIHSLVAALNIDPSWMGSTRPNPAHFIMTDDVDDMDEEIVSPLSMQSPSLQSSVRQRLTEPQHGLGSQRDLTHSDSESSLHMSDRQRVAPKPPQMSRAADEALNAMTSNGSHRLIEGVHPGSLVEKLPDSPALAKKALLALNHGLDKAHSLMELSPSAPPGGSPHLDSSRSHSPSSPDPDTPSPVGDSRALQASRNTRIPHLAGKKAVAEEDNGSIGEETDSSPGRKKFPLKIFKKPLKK
How it was run: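 Whole-cell recording at room temperature in HEK293 transiently co-expressing CFP-STIM1 and YFP-Orai1. CRAC activated by 20 mM EGTA in the pipette with 10 mM CaCl2 in the bath. Bath then switched to divalent-free solution to carry Na+ current. Test compound (10 μM) applied acutely; current followed over time; n = 4 cells.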

## Cc1nnsc1C(=O)Nc1ccc(-n2nc(C(F)(F)F)cc2C(F)(F)F)cc1 [Pyr2, N-(4-(3,5-bis(trifluoromethyl)-1H-pyrazole-1-yl)phenyl)-4-methyl-1,2,3-thiadiazole-5-carboxamide]
[1]
  Effect on NFAT translocation: clearly inhibited NFAT translocation
[2]; 3 μM
  Effect on ionomycin-initiated degranulation: substantially reduced degranulation
[2]; 10 μM
  Effect on ionomycin-initiated degranulation: suppressed responses down to basal levels
[3]
  Effect on TRPC3 Ca2+ entry-mediating conductance: completely eliminated
[4]
  Effect on CRAC Ca2+ entry-mediating conductance: completely eliminated
[5]
  IC50: 590 nM
[5]; RBL-2H3 SOCE vs TRPC3 ROCE
  Higher potency in SOCE model than in TRPC3-ROCE model, orders of magnitude: 0.85 OM
[5]; ratio of IC50 values, RBL-2H3 SOCE vs TRPC3 ROCE
  Higher potency in SOCE model than in TRPC3-ROCE model: sevenfold

## CCOC(=O)c1cnn(-c2ccc(NC(=O)C(Cl)=C(Cl)Cl)cc2)c1C(F)(F)F [Pyr3, ethyl 1-(4-(2,3,3-trichloroacrylamido)phenyl)-5-(trifluoromethyl)-1H-pyrazole-4-carboxylate]
[1]
  Effect on NFAT translocation: clearly inhibited NFAT translocation
[6]; 10 μM, divalent-free conditions
  Effect on divalent-free sodium current through CRAC pore: affecting sodium influx through it
[6]; HEK293 expressing STIM1 and Orai1, passive store depletion with EGTA
  Effect on reconstituted CRAC pore currents upon acute administration: acutely blocks a reconstituted CRAC pore in a dose-dependent, non-reversible manner
[2]; 3 μM
  Effect on ionomycin-initiated degranulation: substantially reduced degranulation
[2]; 10 μM
  Effect on ionomycin-initiated degranulation: suppressed responses down to basal levels
[3]
  Effect on TRPC3 Ca2+ entry-mediating conductance: completely eliminated
[4]
  Effect on CRAC Ca2+ entry-mediating conductance: completely eliminated
[4]; acute administration, 3 μM, native RBL-2H3 cells
  Effect on native CRAC currents upon acute administration: rapidly suppresses
